Results from ChEMBL document CHEMBL1122207, “Antitumor agents. 2. Bisguanylhydrazones of anthracene-9,10-dicarboxaldehydes” (1982).

Key:
Format in all cases: functional
[1] = species on record: Mus musculus; assay: Number of survivors of the total treated mice with B-16 melanoma, at 60 days.
Procedure, shortened: (§1)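 BDF1 mice were implanted ip with a homogenate from 0.05 g of B-16 melanoma and dosed ip on days 1-9. Cures are survivors over total at 60 days.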

[2] = species on record: Mus musculus; assay: Anticancer activity measured as the number of survivors of the total treated mice with P-388 leukemia at 30 days.
Procedure, shortened: (§2)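 BDF1 or CDF1 mice given 10^6 ascitic P-388 leukemia cells ip, then treated ip on days 1, 5 and 9. Cures are survivors over total treated at 30 days.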

[3] = test system: Mus musculus; assay: Percent increase in median life span of BDF1 mice with P-388 leukemia at dose 50 mg/kg administered intraperitoneally; conditions: BDF1, P388, ip, route intraperitoneal
[4] = test system: Mus musculus; assay: Percent increase in median life span of BDF1 mice with B-16 melanoma at dose 12.5 mg/kg administered intraperitoneally; conditions: BDF1, B16, ip, route intraperitoneal
Procedure, shortened: (§3)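 BDF1 mice were implanted ip with a homogenate from 0.05 g of B-16 melanoma. Ip dosing ran on days 1-9, starting 24 h after implant, in dose-response studies following NCI protocols. The read-out was percent increase in life span (ILS). T/C ≥125% was taken as significant.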

[5] = test system: Mus musculus; assay: Percent increase in median life span of BDF1 mice with B-16 melanoma at dose 50 mg/kg administered intraperitoneally; conditions: BDF1, B16, ip, route intraperitoneal; procedure, shortened: as §3
[6] = test system: Mus musculus; assay: Percent increase in median life span of BDF1 mice with P-388 leukemia at dose 25 mg/kg administered intraperitoneally; conditions: BDF1, P388, ip, route intraperitoneal
[7] = test system: Mus musculus; assay: Percent increase in median life span of BDF1 mice with B-16 melanoma at dose 12 mg/kg administered intraperitoneally; conditions: BDF1, B16, ip, route intraperitoneal; procedure, shortened: as §3
[8] = test system: Mus musculus; assay: Percent increase in median life span of BDF1 mice with P-388 leukemia at dose 200 mg/kg administered intraperitoneally; conditions: BDF1, P388, ip, route intraperitoneal
[9] = test system: Mus musculus; assay: Percent increase in median life span of BDF1 mice with B-16 melanoma at dose 25 mg/kg administered intraperitoneally; conditions: BDF1, B16, ip, route intraperitoneal; procedure, shortened: as §3
[10] = species on record: Mus musculus; assay: Cures is the number of survivors of the total treated mice (6) with P-388 leukemia, at 30 days.; procedure, shortened: as §2
[11] = test system: Mus musculus; assay: Percent increase in median life span of BDF1 mice with P-388 leukemia at dose 12.5 mg/kg administered intraperitoneally; conditions: BDF1, P388, ip, route intraperitoneal
[12] = species on record: Mus musculus; assay: Cures is the number of survivors of the total treated mice (10) with B-16 melanoma, at 60 days.; procedure, shortened: as §1
[13] = test system: Mus musculus; assay: Percent increase in median life span of BDF1 mice with B-16 melanoma administered intraperitoneally; procedure, shortened: as §3
[14] = test system: Mus musculus; assay: Percent increase in median life span of BDF1 mice with P-388 leukemia at dose 6.25 mg/kg administered intraperitoneally; conditions: BDF1, P388, ip, route intraperitoneal

Structure (SMILES) | Cures [1] | Cures [2] | ILS at 200 mg/kg [8] | further results
COc1ccc(OC)c2c(/C=N/NC3=NCCN3)c3ccccc3c(/C=N/NC3=NCCN3)c12.Cl.Cl | 0 | 0 | – | ILS at 50 mg/kg [3]: 50%; ILS at 12.5 mg/kg [4]: 64%
CC1(C)CCC(C)(C)NC(N/N=C/c2c3ccccc3c(/C=N/NC3=NC(C)(C)CCC(C)(C)N3)c3ccccc23)=N1.Cl.Cl | – | 0 | – | ILS at 50 mg/kg [3]: 0%
CCCCC1(CCCC)CN=C(N/N=C/c2c3ccccc3c(/C=N/NC3=NCC(CCCC)(CCCC)CN3)c3ccccc23)NC1.Cl.Cl | 0 | – | – | ILS at 50 mg/kg [5]: 0%
C(=N\NC1=NCCCCC1)/c1c2ccccc2c(/C=N/NC2=NCCCCC2)c2ccccc12.Cl.Cl | 0 | 0 | – | ILS at 25 mg/kg [6]: 95%; ILS at 12 mg/kg [7]: 35%
CCCCCCCCCCCCCCCC/N=C(\N)N/N=C/c1c2ccccc2c(/C=N/N/C(N)=N/CCCCCCCCCCCCCCCC)c2ccccc12.Cl.Cl | 0 | 0 | 0% | ILS at 50 mg/kg [5]: 0%
CN1CCN(/N=C/c2c3ccccc3c(/C=N/N3CCN(C)CC3)c3ccccc23)CC1.Cl.Cl | – | 0 | 0% | –
Cc1cc2c(cc1C)C(/C=N/NC1=NCCN1)c1ccccc1C2/C=N/NC1=NCCN1 (stereo not drawn) | – | – | – | ILS at 50 mg/kg [3]: 73%
Cl.Cl.N=C(NCc1cccs1)N/N=C/c1c2ccccc2c(/C=N/NC(=N)NCc2cccs2)c2ccccc12 | 0 | 0 | – | ILS at 50 mg/kg [3]: 90%; ILS at 12 mg/kg [7]: 75%
Cl.Cl.Cl.Cl.N=C(NCc1ccccn1)N/N=C/c1c2ccccc2c(/C=N/NC(=N)NCc2ccccn2)c2ccccc12 | 0 | 0 | – | ILS at 50 mg/kg [3]: 95%; ILS at 25 mg/kg [9]: 74%
Cl.Cl.Cl.Cl.N=C(NCc1cccnc1)N/N=C/c1c2ccccc2c(/C=N/NC(=N)NCc2cccnc2)c2ccccc12 | 0 | – | – | Cures [10]: 1; ILS at 25 mg/kg [6]: 114%; ILS at 25 mg/kg [9]: 77%
Cl.Cl.Cl.Cl.N=C(NCc1ccncc1)N/N=C/c1c2ccccc2c(/C=N/NC(=N)NCc2ccncc2)c2ccccc12 | 0 | 0 | – | ILS at 12.5 mg/kg [11]: 90%; ILS at 25 mg/kg [9]: 78%
C(=C\c1c2ccccc2c(/C=C/C=N/NC2=NCCN2)c2ccccc12)/C=N/NC1=NCCN1.Cl.Cl | 0 | 0 | 36% | ILS at 25 mg/kg [9]: 46%
CC1(/C=N/NC2=NCCN2)c2ccccc2C(C)(/C=N/NC2=NCCN2)c2ccccc21 (stereo not drawn) | – | – | 0% | ILS at 50 mg/kg [5]: 0%
CN(C)CC(=O)N/N=C/c1c2ccccc2c(/C=N/NC(=O)CN(C)C)c2ccccc12.Cl.Cl | – | 0 | 0% | –
Cl.Cl.N/C(=N\N=C\c1c2ccccc2c(/C=N/N/C(N)=N/CCO)c2ccccc12)NCCO | – | 0 | – | Cures [12]: 1; ILS at 25 mg/kg [6]: 90%; ILS at 12 mg/kg [7]: 80%
COc1ccc(OC)c2c1C(/C=N/NC1=NCCN1)c1ccccc1C2/C=N/NC1=NCCN1 (stereo not drawn) | – | – | 0% | –
C(/CCc1c2ccccc2c(CC/C=N/NC2=NCCN2)c2ccccc12)=N\NC1=NCCN1.Cl.Cl | 0 | 0 | – | ILS at 50 mg/kg [3]: 30%; ILS at 50 mg/kg [5]: 0%
Cl.Cl.S=C(NCCN1CCOCC1)N/N=C/c1c2ccccc2c(/C=N/NC(=S)NCCN2CCOCC2)c2ccccc12 | – | 0 | – | Cures [12]: 1; ILS at 50 mg/kg [3]: 80%; ILS at 12 mg/kg [7]: 103%
Cl.Cl.S=C(NCCN1CCCCC1)N/N=C/c1c2ccccc2c(/C=N/NC(=S)NCCN2CCCCC2)c2ccccc12 | – | 0 | – | ILS [13]: 0%; ILS at 50 mg/kg [3]: 58%
CC(C)CN(CC/N=C(\S)N/N=C/c1c2ccccc2c(/C=N/N/C(S)=N/CCN(CC(C)C)CC(C)C)c2ccccc12)CC(C)C.Cl.Cl | – | 0 | – | ILS at 25 mg/kg [6]: 33%
CCN(CC)CC/N=C(\S)N/N=C/c1c2ccccc2c(/C=N/N/C(S)=N/CCN(CC)CC)c2ccccc12.Cl.Cl | – | 0 | – | ILS at 6.25 mg/kg [14]: 95%

Structure (SMILES) | Cures [1] | Cures [2] | ILS at 200 mg/kg [8] | further results
CN(C)CCCCCCC/N=C(\S)N/N=C/c1c2ccccc2c(/C=N/N/C(S)=N/CCCCCCCN(C)C)c2ccccc12.Cl | – | 0 | – | ILS [13]: 0%; ILS at 6.25 mg/kg [14]: 39%
C(=N\Nc1nc2ccccc2s1)/c1c2ccccc2c(/C=N/Nc2nc3ccccc3s2)c2ccccc12 | – | 0 | 0% | –
CN1CCN(C)C1=N/N=C/c1c2ccccc2c(/C=N/N=C2N(C)CCN2C)c2ccccc12 | – | 0 | 0% | –
C(=N\Nc1ccccn1)/c1c2ccccc2c(/C=N/Nc2ccccn2)c2ccccc12 | – | 0 | 0% | –
N=C(NCc1ccccc1)N/N=C/c1c2ccccc2c(/C=N/NC(=N)NCc2ccccc2)c2ccccc12 | 0 | 0 | – | ILS at 25 mg/kg [6]: 68%; ILS at 12 mg/kg [7]: 47%
NC(=O)N/N=C/c1c2ccccc2c(/C=N/NC(N)=O)c2ccccc12 | – | 0 | 0% | –
N=C(N/N=C/c1c2ccccc2c(/C=N/NC(=N)NC2CCCCC2)c2ccccc12)NC1CCCCC1 | 0 | 0 | – | ILS at 50 mg/kg [3]: 73%; ILS at 12 mg/kg [7]: 80%
O=C(N/N=C/c1c2ccccc2c(/C=N/NC(=O)c2cccnc2)c2ccccc12)c1cccnc1 | – | 0 | 0% | –
C(=N\NC1=NCCCCN1)/c1c2ccccc2c(/C=N/NC2=NCCCCN2)c2ccccc12 | – | 0 | – | Cures [12]: 1; ILS at 12.5 mg/kg [11]: 90%; ILS at 12 mg/kg [7]: 173%
CSC(=N)N/N=C/c1c2ccccc2c(/C=N/N=C(/N)SC)c2ccccc12 | – | 0 | 0% | –
CCCO.Clc1cccc2c1C(/C=N/NC1=NCCN1)c1cccc(Cl)c1C2/C=N/NC1=NCCN1 (stereo not drawn) | – | – | 0% | ILS at 50 mg/kg [5]: 0%
Cl.Cl.Clc1cccc2c1C(/C=N/NC1=NCCN1)c1ccccc1C2/C=N/NC1=NCCN1 (stereo not drawn) | – | – | – | Cures [12]: 3; ILS at 50 mg/kg [3]: 100%; ILS at 50 mg/kg [5]: 153%
Cl.Cl.Clc1ccc2c(c1)C(/C=N/NC1=NCCN1)c1ccccc1C2/C=N/NC1=NCCN1 (stereo not drawn) | – | – | – | Cures [12]: 5; ILS at 50 mg/kg [3]: 100%; ILS at 12.5 mg/kg [4]: 230%
CN(C)CC/N=C/c1c2ccccc2c(/C=N/CCN(C)C)c2ccccc12 | – | 0 | 0% | –
N/N=C(\S)N/N=C/c1c2ccccc2c(/C=N/N/C(S)=N/N)c2ccccc12 | – | 0 | 0% | –
CN(C)/N=C/c1c2ccccc2c(/C=N/N(C)C)c2ccccc12 | – | 0 | 0% | –
Cc1ccc(S(=O)(=O)N/N=C/c2c3ccccc3c(/C=N/NS(=O)(=O)c3ccc(C)cc3)c3ccccc23)cc1 | – | 0 | 0% | –
CN/N=C/c1c2ccccc2c(/C=N/NC)c2ccccc12 | – | 0 | 0% | –
C(=N\NC1=NCc2ccccc2CN1)/c1c2ccccc2c(/C=N/NC2=NCc3ccccc3CN2)c2ccccc12 | – | 0 | 30% | –
CC(C)/N=C(/N/N=C/c1c2ccccc2c(/C=N/N=C(NC(C)C)NC(C)C)c2ccccc12)NC(C)C | 0 | 0 | – | ILS [13]: 0%; ILS at 50 mg/kg [3]: 50%
N=C(N/N=C/c1c2ccccc2c(/C=N/NC(=N)NC2CCc3ccccc32)c2ccccc12)NC1CCc2ccccc21 (stereo not drawn) | 0 | 0 | 80% | ILS at 25 mg/kg [9]: 62%
